{"data": "Experimental data from different studies", "note": "Protocols differ between the studies behind these lines."}
{"SMILES": "CCC1(c2ccc(N)cc2)CCC(=O)NC1=O (stereo not shown)", "target or system": "OVCAR-3", "test": "cell growth or viability, CCK-8", "conditions": "48 h", "quantity": "IC50", "value": "> 50 µM"}
{"SMILES": "CC(C)C[C@H](NC(=O)OCc1ccccc1)C(=O)N[C@@H](CC(C)C)C(=O)N[C@@H](CC(C)C)C(=O)C(=O)Nc1cccc2c1CCC2", "target or system": "RPMI-8226", "test": "cell growth or viability, MTS", "conditions": "72 h", "quantity": "IC50", "value": "0.0659 µM"}
{"SMILES": "CC[C@H]1OC(=O)[C@H](C)[C@@H](O[C@H]2C[C@@](C)(OC)[C@@H](O)[C@H](C)O2)[C@H](C)[C@@H](O[C@@H]2O[C@H](C)C[C@H](N(C)C)[C@H]2O)[C@](C)(O)C[C@@H](C)C(=O)[C@H](C)[C@@H](O)[C@]1(C)O", "target or system": "Bacillus cereus", "test": "microbial growth", "quantity": "MIC", "value": "3.13 µM"}
{"SMILES": "Cc1cc(NS(=O)(=O)c2ccc(N)cc2)no1", "target or system": "Salmonella enterica", "test": "microbial growth", "test system": "CHOLERAESUIS", "conditions": "20 h, pH 7.2", "quantity": "MIC", "value": "2050 µg/mL"}
{"SMILES": "COc1ccccc1Cc1cc(C)cc(=O)n1O", "target or system": "Cryptococcus gattii", "test": "microbial growth", "quantity": "MIC80", "value": "1.5 µM"}
{"SMILES": "CCCCCCCCCCCC(=O)OC[C@H]1O[C@@H](n2cc(C)c(=O)[nH]c2=O)C[C@@H]1OC(=O)c1ccc(C(C)(C)C)cc1", "target or system": "Bacillus cereus", "test": "microbial growth, broth dilution", "quantity": "MIC", "value": "2 µg/mL"}
{"SMILES": "O=C1NN=C(N=Cc2ccc(O)c(O)c2)C1=NNn1c(-c2ccccc2)nc2ccccc2c1=O", "target or system": "Salmonella enterica", "test": "microbial growth, broth dilution", "test system": "PARATYPHI", "conditions": "24 h", "quantity": "MIC", "value": "53.5 µM"}
{"SMILES": "C=C(C)[C@H]1Cc2c(ccc3c2O[C@@H]2COc4cc(OC)c(OC)cc4[C@@H]2C3=O)O1", "target or system": "ReNcell VM", "test": "cell growth or viability, imaging", "conditions": "24 h", "quantity": "IC50", "value": "~0.28 µM"}
{"SMILES": "CCN1CCN(c2cc3c(cc2F)c(=O)c(C(=O)O)cn3C2CC2)CC1", "target or system": "Salmonella enterica", "test": "microbial growth", "test system": "CHOLERAESUIS", "conditions": "20 h, pH 7", "quantity": "MIC", "value": "0.0625 µg/mL"}
{"SMILES": "COc1cc(Cc2cnc(N)nc2N)cc(OC)c1OC", "target or system": "Shigella dysenteriae", "test": "microbial killing, broth dilution", "conditions": "48 h", "quantity": "MBC", "value": "32 µg/mL"}
{"SMILES": "CC(/C=C/C(O)=C1/C(=O)CNC1=O)=C\\[C@@H](C)[C@H]1O[C@@]2(C)O[C@H](C(=O)[C@@H]3O[C@@]32C)[C@@H]1C", "target or system": "Bacillus cereus", "test": "microbial growth", "quantity": "MIC", "value": "6.25 µM"}
{"SMILES": "COc1ccc(C[C@H](NC(=O)[C@H](C)NC(=O)CN2CCOCC2)C(=O)N[C@@H](Cc2ccccc2)C(=O)[C@@]2(C)CO2)cc1", "target or system": "RPMI-8226", "test": "cell growth or viability, MTS", "conditions": "72 h", "quantity": "IC50", "value": "0.213 µM"}
{"SMILES": "Cc1cc(C2CCCCC2)n(O)c(=O)c1", "target or system": "Cryptococcus gattii", "test": "microbial growth", "quantity": "MIC80", "value": "2.3 µM"}
{"SMILES": "O=C(N[C@H](CO)[C@H](O)c1ccc([N+](=O)[O-])cc1)C(Cl)Cl", "target or system": "Salmonella enterica", "test": "microbial growth", "test system": "CHOLERAESUIS", "conditions": "20 h, pH 7.2", "quantity": "MIC", "value": "4 µg/mL"}
{"SMILES": "CC1=NN(CNC(=O)c2ccccn2)C(=O)C1=NNn1c(-c2ccccc2)nc2ccccc2c1=O", "target or system": "Salmonella enterica", "test": "microbial growth, broth dilution", "test system": "PARATYPHI", "conditions": "24 h", "quantity": "MIC", "value": "104 µM"}
{"SMILES": "O=c1cccc(C2CCCCC2)n1O", "target or system": "Cryptococcus gattii", "test": "microbial growth", "quantity": "MIC80", "value": "1.7 µM"}
